Data from article PMC4161153 (Journal of Medicinal Chemistry, 2014).

test system: natural killer lymphocytes; assay: CD69 upregulation by flow cytometry in whole human blood; format: cell-based; details: overnight 37 °C, CD3–CD56+ cells, Figure 4
Procedure, shortened: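 Heparin-anticoagulated whole blood from healthy volunteers was incubated overnight at 37 °C with graded concentrations of test compound, a TLR7-agonist reference or medium. Cells were stained for 30 min at 37 °C in the dark with CD3-PE, CD56-APC and CD69-PE-Cy7. Erythrocytes were lysed and leukocytes fixed in one step. CD69 was read on CD3⁻CD56⁺ NK cells from 100,000 gated events.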

| Structure (SMILES) | CD69 upregulation in NK lymphocytes |
| --- | --- |
| CCCCCn1c(N)nc2c(C)cccc21 [Compound 31a, 4-Methyl-1-pentyl-1H-benzo[d]imidazol-2-amine] | complete absence of CD69 upregulation |

target: T1, human TLR8 (Homo sapiens, UniProt Q9NR97); assay: Human TLR8-specific reporter gene assay; format: cell-based; details: HEK293 cells, NF-κB induction
T1 sequence (Q9NR97 27-1041): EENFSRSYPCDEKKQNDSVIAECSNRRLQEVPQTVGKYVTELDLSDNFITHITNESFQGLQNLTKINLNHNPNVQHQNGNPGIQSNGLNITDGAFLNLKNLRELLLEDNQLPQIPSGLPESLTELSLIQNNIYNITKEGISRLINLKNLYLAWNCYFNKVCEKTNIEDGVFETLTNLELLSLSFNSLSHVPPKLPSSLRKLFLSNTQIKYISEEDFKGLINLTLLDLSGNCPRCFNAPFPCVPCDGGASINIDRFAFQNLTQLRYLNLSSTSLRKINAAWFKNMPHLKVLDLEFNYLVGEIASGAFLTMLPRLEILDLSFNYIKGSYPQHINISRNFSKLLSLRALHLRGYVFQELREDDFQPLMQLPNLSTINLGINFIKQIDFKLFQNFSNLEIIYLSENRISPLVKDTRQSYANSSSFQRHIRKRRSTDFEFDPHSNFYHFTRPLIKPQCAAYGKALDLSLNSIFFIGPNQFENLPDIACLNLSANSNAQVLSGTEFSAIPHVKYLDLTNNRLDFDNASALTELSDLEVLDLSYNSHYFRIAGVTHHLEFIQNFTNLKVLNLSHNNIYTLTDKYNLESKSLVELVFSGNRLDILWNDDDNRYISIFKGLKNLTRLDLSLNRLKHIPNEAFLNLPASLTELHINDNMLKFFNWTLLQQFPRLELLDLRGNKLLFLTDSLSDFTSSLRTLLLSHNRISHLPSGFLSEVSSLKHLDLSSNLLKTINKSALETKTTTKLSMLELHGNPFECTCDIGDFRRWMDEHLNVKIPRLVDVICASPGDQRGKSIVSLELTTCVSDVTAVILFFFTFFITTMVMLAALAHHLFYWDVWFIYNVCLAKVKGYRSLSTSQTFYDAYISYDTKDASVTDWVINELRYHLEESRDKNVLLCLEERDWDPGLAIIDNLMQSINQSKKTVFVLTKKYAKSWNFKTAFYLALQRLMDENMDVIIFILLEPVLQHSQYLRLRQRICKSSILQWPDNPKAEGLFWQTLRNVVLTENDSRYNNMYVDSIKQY

| Structure (SMILES) | hTLR8 Agonistic Activity (EC50) |
| --- | --- |
| NCc1cccc(Cn2c(N)nc3ccccc32)c1 [Compound 8f, 1-(3-(Aminomethyl)benzyl)-1H-benzo[d]imidazol-2-amine] | neither 8d nor 8f were active |
| CCCCCn1c(NC(C)=O)nc2ccccc21 [Compound 10, N-(1-Pentyl-1H-benzo[d]imidazol-2-yl)acetamide] | completely abrogated activity |
| CCCCCn1c(N)nc2c(Cc3ccccc3)cccc21 [Compound 31m, 4-Benzyl-1-pentyl-1H-benzo[d]imidazol-2-amine] | abrogated activity |
| CCCCOC(=O)n1c(N)nc2ccccc21 [Compound 9, Butyl 2-amino-1H-benzo[d]imidazole-1-carboxylate] | completely abrogated activity |
| CCCCCn1c(N)nc2c(-c3ccccc3)cccc21 [Compound 31l, 1-Pentyl-4-phenyl-1H-benzo[d]imidazol-2-amine] | abrogated activity |
| CCCCCn1c(N)nc2c(OCc3ccccc3)cccc21 [Compound 35, 4-Benzyloxy-1-pentyl-1H-benzoimidazol-2-ylamine] | abrogated activity |
| Nc1nc2ccccc2n1Cc1ccccc1 [Compound 8d, 1-Benzyl-1H-benzo[d]imidazol-2-amine] | neither 8d nor 8f were active |

test system: not listed separately; assay: Chemical stability of the free base; format: physicochemical; details: rapid formation of overoxidized 3-ol derivative 5 via autoxidation

| Structure (SMILES) | Stability of the compound (free base) |
| --- | --- |
| CCCCC1C(N)=Nc2ccccc21.Cl (stereo not drawn) [Compound 4] | exceedingly unstable |
